ChEMBL document CHEMBL3865847, “The synthesis and biological evaluation of alkyl and benzyl naphthyridinium analogs of eupolauridine as potential antimicrobial and cytotoxic agents” (Bioorg Med Chem, 2016)

How the values were obtained:
DNA topoisomerase 1 = biological target: T1, DNA topoisomerase 1 (Homo sapiens, UniProt P11387); assay: Inhibition of human DNA topoisomerase 1 using pHOT1 as substrate after 30 mins by agarose gel electrophoresis
T1 sequence (P11387 whole entry): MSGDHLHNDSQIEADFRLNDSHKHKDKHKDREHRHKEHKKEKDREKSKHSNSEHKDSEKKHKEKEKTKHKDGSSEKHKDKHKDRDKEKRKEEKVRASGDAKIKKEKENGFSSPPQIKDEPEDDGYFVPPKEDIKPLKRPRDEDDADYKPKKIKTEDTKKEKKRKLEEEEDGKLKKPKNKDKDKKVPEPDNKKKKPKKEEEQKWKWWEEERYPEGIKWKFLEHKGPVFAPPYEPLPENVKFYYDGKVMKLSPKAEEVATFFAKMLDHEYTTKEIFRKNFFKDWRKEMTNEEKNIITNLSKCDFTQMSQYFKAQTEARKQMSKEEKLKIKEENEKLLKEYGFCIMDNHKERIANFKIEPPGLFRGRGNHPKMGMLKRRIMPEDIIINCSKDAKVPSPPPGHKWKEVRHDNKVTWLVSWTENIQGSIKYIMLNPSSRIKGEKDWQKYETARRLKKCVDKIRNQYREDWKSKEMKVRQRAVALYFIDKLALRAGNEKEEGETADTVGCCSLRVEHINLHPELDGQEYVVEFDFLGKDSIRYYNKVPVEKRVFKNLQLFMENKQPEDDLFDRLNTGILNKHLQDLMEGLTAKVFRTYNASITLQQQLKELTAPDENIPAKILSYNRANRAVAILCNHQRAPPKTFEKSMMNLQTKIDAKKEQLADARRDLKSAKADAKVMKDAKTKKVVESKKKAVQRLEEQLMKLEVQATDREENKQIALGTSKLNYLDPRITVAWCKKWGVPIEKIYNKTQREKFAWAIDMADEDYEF
Summary of the method: (§1)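 Relaxation of supercoiled to relaxed DNA by TopoI measured with a commercial TopoI drug kit following kit protocol. IC50 calculated from dose-response curves of % inhibition versus concentration.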

[1] = Cytotoxicity against human SK-MEL cells assessed as cell growth inhibition after 48 hrs by neutral red dye based assay; assay type: functional
Summary of the method: (§2)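 Cells kept in RPMI-1640 with 10% bovine serum and 60 µg/mL amikacin, 37 °C, 5% CO2. Seeded at 25,000 cells/well, left 24 h to adhere. Samples diluted in RPMI added, highest final concentration 10 µg/mL. Growth measured by neutral red uptake after 48 h exposure.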

Pseudomonas aeruginosa = assay: Antimicrobial activity against Pseudomonas aeruginosa ATCC 15442; assay type: functional
Summary of the method: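 Pseudomonas grown 24 h in trypticase soy broth, diluted 1:50. Combined with diluted samples in 96-well plates, top final concentration 50 µg/mL (≤2.5% DMSO), 37 °C incubation. Growth read at 630 nm. MIC is the lowest tested concentration inhibiting 80% of growth versus controls; IC50 from concentration versus % growth graphs.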

[2] = Cytotoxicity against human BT549 cells assessed as cell growth inhibition after 48 hrs by neutral red dye based assay; assay type: functional; settings: BT-549, 48 h; summary of the method: as §2
Plasmodium falciparum = assay: Antimalarial activity against Plasmodium falciparum D6 infected in RBC after 48 hrs by lactate dehydrogenase assay; assay type: functional; settings: D6, 48 h
Summary of the method: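 Parasites grown in A+ human erythrocytes in RPMI 1640 with 10% A+ human serum, 25 mM HEPES, 27 mM bicarbonate, 60 µg/mL amikacin, 37 °C under 90% N2/5% O2/5% CO2. Infected cells exposed 48 h in microtiter wells, highest concentration 4.8 µg/mL. Growth read by Malstat reagent (parasite LDH) with nitro blue tetrazolium reduction, absorbance 630 nm.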

Staphylococcus aureus [3] = assay: Antimicrobial activity against methicillin-resistant Staphylococcus aureus; assay type: functional
Summary of the method: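 MRSA precultured 24 h, diluted 1:50 in broth, added to serially diluted samples in 96-well plates (highest final DMSO 2.5%), incubated at 37 °C. Growth measured as absorbance at 630 nm versus controls. MIC is the lowest concentration giving 80% inhibition; IC50 (50% inhibition) is read from concentration versus % growth plots.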

Cryptococcus neoformans = assay: Antimicrobial activity against Cryptococcus neoformans ATCC 52657; assay type: functional
Summary of the method: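 Grown in mycophil broth 72 h, hemocytometer-counted, diluted to 200,000 CFU/mL. Exposed to diluted samples in 96-well plates, maximum final 50 µg/mL (DMSO up to 2.5%), incubated 30 °C. A630 readout. MIC is the lowest concentration inhibiting 80% of growth versus controls; IC50 read from concentration versus % growth graphs.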

[4] = Selectivity index, ratio of IC50 for human DNA topoisomerase 1 to IC50 for Candida albicans DNA topoisomerase 1
[5] = test system: Mycobacterium intracellulare; assay: Antimicrobial activity against Mycobacterium intracellulare ATCC 23068; assay type: functional
Summary of the method: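 Mycobacterium grown 72 h in Middlebrook medium with OADC supplement, diluted 1:30 in broth. Incubated at 37 °C with diluted samples in 96-well plates, highest final 50 µg/mL, DMSO at most 2.5%. Absorbance at 630 nm. MIC = lowest concentration with 80% growth inhibition relative to controls; IC50 from concentration versus % growth plots.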

[6] = Cytotoxicity against African green monkey Vero cells assessed as cell growth inhibition at 10 ug/ml after 48 hrs by neutral red dye based assay; assay type: toxicity; settings: chlorocebus sabaeus; summary of the method: as §2
[7] = Inhibition of Candida albicans DNA topoisomerase 1 using pHOT1 as substrate after 30 mins by agarose gel electrophoresis; summary of the method: as §1
[8] = Cytotoxicity against human SKOV3 cells assessed as cell growth inhibition after 48 hrs by neutral red dye based assay; assay type: functional; settings: SK-OV-3, 48 h; summary of the method: as §2
[9] = Cytotoxicity against human KB cells assessed as cell growth inhibition after 48 hrs by neutral red dye based assay; assay type: functional; summary of the method: as §2
Staphylococcus aureus [10] = assay: Antimicrobial activity against Staphylococcus aureus ATCC 6538; assay type: functional
Summary of the method: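 Staphylococcus aureus grown 24 h in Eugon broth, diluted 1:50 in broth, added to serially diluted samples in 96-well plates (highest final DMSO 2.5%), incubated at 37 °C. Growth measured at 630 nm versus controls. MIC is the lowest concentration inhibiting 80% of growth; IC50 (50% inhibition) comes from concentration versus % growth plots.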

Candida albicans = assay: Antimicrobial activity against Candida albicans B311; assay type: functional
Summary of the method: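 Cultured in Sabouraud dextrose broth 24 h, counted by hemocytometer, diluted to 10,000 CFU/mL. Added to serially diluted samples in 96-well plates, top final concentration 50 µg/mL (≤2.5% DMSO), incubated 37 °C. Growth by A630. MIC is the lowest concentration giving 80% inhibition against controls; IC50 from concentration versus % growth plots.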

[11] = Cytotoxicity against African green monkey Vero cells assessed as cell growth inhibition after 48 hrs by neutral red dye based assay; assay type: toxicity, Chlorocebus sabaeus; summary of the method: as §2

Compound | IC50 (DNA topoisomerase 1) [µM] | IC50 [1] [µg/mL] | IC50 (Pseudomonas aeruginosa) [µg/mL] | IC50 [2] [µg/mL] | IC50 (Plasmodium falciparum) [µg/mL] | IC50 (Staphylococcus aureus [3]) [µg/mL] | IC50 (Cryptococcus neoformans) [µg/mL] | MIC80 (Cryptococcus neoformans) [µg/mL] | Ratio IC50 [4] | MIC80 [5] [µg/mL] | Activity [6] | IC50 [7] [µg/mL] | IC50 [8] [µg/mL] | IC50 [9] [µg/mL] | IC50 (Staphylococcus aureus [10]) [µg/mL] | IC50 (Candida albicans) [µg/mL] | MIC80 (Candida albicans) [µg/mL] | IC50 at 48 h [11] [µg/mL]
[Br-].c1ccc(C[n+]2ccc3c4c(nc5ccccc53)-c3ccccc3-c42)cc1 | 1.34 | 1.8 | 4 | 6 | 0.0415 | 35 | 2.13 | 12.5 | 0.96 | 10 | Non-Toxic | 0.55 | 1.2 | 2.9 | 5 | – | – | –
Brc1cccc(C[n+]2ccc3ccnc4c3c2-c2ccccc2-4)c1.[Br-] | 48.4 | 0.65 | 40 | 1.15 | 0.013 | – | 0.3 | 0.78 | 0.95 | 50 | Non-Toxic | 21 | 0.095 | 0.18 | – | 2.5 | 6.25 | –
COc1cc(C[n+]2ccc3ccnc4c3c2-c2ccccc2-4)cc(OC)c1.[Br-] | 34.5 | 2 | – | > 10 | 0.011 | 9 | 0.92 | 3.12 | 0.83 | 50 | Non-Toxic | 12.5 | < 1.1 | 7 | – | 20 | 25 | –
Cc1ccc(C[n+]2ccc3ccnc4c3c2-c2ccccc2-4)cc1.[Br-] | 28.3 | 1.9 | – | – | 0.0095 | 35 | 0.33 | 0.78 | 1 | 50 | Non-Toxic | 11 | < 1.1 | 6.8 | – | 3.17 | 6.25 | –
C[n+]1ccc2c3c(nc4ccccc42)-c2ccccc2-c31.Cc1ccc(S(=O)(=O)[O-])cc1 | 1.59 | > 10 | 50 | 7.5 | 0.0385 | – | 1.93 | 6.25 | – | – | Non-Toxic | 0.7 | 1.3 | 4.4 | – | 35 | – | –
NC(=O)C[n+]1ccc2ccnc3c2c1-c1ccccc1-3.[Br-] | – | 6.5 | – | – | 0.09 | – | 30 | 50 | – | – | – | – | > 10 | – | – | – | – | > 10
Cc1cc2c3c(nc4ccccc42)-c2ccccc2-c3[n+]1C.[I-] | 1.71 | > 10 | – | 5.4 | 0.02 | 25 | 1.83 | 3.12 | 0.71 | – | Non-Toxic | 0.5 | 4.5 | 3.5 | – | 25 | 50 | –
